# Entries after “also recorded” stand apart in the source; their conditions may differ. Marks after values point to notes of the source that are not given here.
# Key:
# [1] = Phase 1 open-label single-dose hepatic impairment PK study of ipatasertib; type: in vivo, human; settings: for tlast: 100 mg ipatasertib single oral, median (min-max); for AUC0‐∞, Test/Reference geometric mean ratio / Cmax, Test/Reference geometric mean ratio: (90%CI) where printed
# Method in brief: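 Open-label, parallel-group design: subjects with mild, moderate or severe hepatic impairment (Child-Pugh or NCI-ODWG) vs matched normal-function controls. Single oral 100 mg dose with 240 mL water after ≥8 h fast, then fasting ≥4 h. Plasma was sampled predose to day 15 for parent and M1, assayed with stable-labeled internal standards. Log-transformed AUC0‐∞ and Cmax were compared test vs reference with back-transformed geometric mean ratios and 90% CIs.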
# [2] = Safety and tolerability in the hepatic impairment study; type: in vivo, human
# [3] = cited from earlier work
# [4] = radiolabeled ipatasertib; ref data on file; cited from earlier work
# [5] = 100-mg dose of ipatasertib coadministered with itraconazole; cited from earlier work
# [6] = not assessed in this study; cited from earlier work
# [7] = once daily; combination setting; patients with solid tumors; cited from earlier work
# P‐glycoprotein (P‐gp) = settings: cited from earlier work
# CYP3A4 = settings: cited from earlier work
# [8] = cited from earlier work; remark: listed apart in the source
# [9] = Mild vs normal, Child-Pugh, listed as ipatasertib
# [10] = Mild vs normal, NCI-ODWG, listed as ipatasertib
# [11] = Moderate vs normal, Child-Pugh, listed as ipatasertib
# [12] = Moderate vs normal, NCI-ODWG, listed as ipatasertib
# [13] = Severe vs normal, Child-Pugh, listed as ipatasertib
# [14] = Severe vs normal, NCI-ODWG, listed as ipatasertib
# [15] = moderate or severe hepatic impairment, either method of classification
smiles,measurement,setting,value
CC(C)NC[C@@H](C(=O)N1CCN(c2ncnc3c2[C@H](C)C[C@H]3O)CC1)c1ccc(Cl)cc1 [Ipatasertib],tlast,"[1]; Child-Pugh, Healthy (N = 13)",120.0 (72.0‐120.4) h
same,tlast,"[1]; Child-Pugh, Mild (N = 8)",120.0 (48.0‐168.0) h
same,tlast,"[1]; Child-Pugh, Moderate (N = 8)",216.0 (146.5‐334.5) ^b h
same,tlast,"[1]; Child-Pugh, Severe (N = 7)",192.2 (167.7‐336.0) ^c h
same,tlast,"[1]; NCI-ODWG, Healthy (N = 21)",120.0 (48.0‐240.0) h
same,tlast,"[1]; NCI-ODWG, Mild (N = 5)",144.1 (96.0‐168.0)^c h
same,tlast,"[1]; NCI-ODWG, Moderate (N = 5)",240.8 (168.0‐334.5)^c h
same,tlast,"[1]; NCI-ODWG, Severe (N = 5)",216.4 (167.7‐336.0) h
same,systemic exposure compared to normal hepatic function,[1]; Child-Pugh mild hepatic impairment,comparable; also recorded: no appreciable difference
same,apparent plasma clearance lower than normal hepatic function,[1]; Child-Pugh moderate,≈ 2.5 fold
same,apparent volume of distribution lower than normal hepatic function,[1]; Child-Pugh moderate,~1.6 fold
same,mean elimination t1/2 longer than normal hepatic function,[1]; Child-Pugh moderate,≈ 1.7 fold
same,increase in systemic exposure (AUC0‐∞) compared to normal hepatic function,[1]; Child-Pugh moderate hepatic impairment,≈ 2 fold
same,apparent plasma clearance lower than normal hepatic function,[1]; Child-Pugh severe,≈ 2.9 fold
same,apparent volume of distribution lower than normal hepatic function,[1]; Child-Pugh severe,~2.1 fold
same,mean elimination t1/2 longer than normal hepatic function,[1]; Child-Pugh severe,~1.5 fold
same,increase in systemic exposure (AUC0‐∞) compared to normal hepatic function,[1]; Child-Pugh severe hepatic impairment,~3 fold
same,"AUC0‐∞, Test/Reference geometric mean ratio","[1]; Mild vs normal, Child-Pugh",89.5%
same,"Cmax, Test/Reference geometric mean ratio","[1]; Mild vs normal, Child-Pugh",98.6%
same,"AUC0‐∞, Test/Reference geometric mean ratio",[1]; [9],89.5 (65.1‐123.2) %
same,"Cmax, Test/Reference geometric mean ratio",[1]; [9],98.6 (52.8‐184.0) %
same,"AUC0‐∞, Test/Reference geometric mean ratio","[1]; Mild vs normal, NCI-ODWG",153.6%
same,"Cmax, Test/Reference geometric mean ratio","[1]; Mild vs normal, NCI-ODWG",101.1%
same,"AUC0‐∞, Test/Reference geometric mean ratio",[1]; [10],153.6 (87.7‐269.2) %
same,"Cmax, Test/Reference geometric mean ratio",[1]; [10],101.1 (35.9‐284.8) %
same,"AUC0‐∞, Test/Reference geometric mean ratio","[1]; Moderate vs normal, Child-Pugh",261.5%
same,"Cmax, Test/Reference geometric mean ratio","[1]; Moderate vs normal, Child-Pugh",184.1%
same,"AUC0‐∞, Test/Reference geometric mean ratio",[1]; [11],261.5 (191.2‐357.5) %
same,"Cmax, Test/Reference geometric mean ratio",[1]; [11],184.1 (112.2‐302.0) %
same,"AUC0‐∞, Test/Reference geometric mean ratio","[1]; Moderate vs normal, NCI-ODWG",339.1%
same,"Cmax, Test/Reference geometric mean ratio","[1]; Moderate vs normal, NCI-ODWG",198.1%
same,"AUC0‐∞, Test/Reference geometric mean ratio",[1]; [12],339.1 (241.7‐475.6) %
same,"Cmax, Test/Reference geometric mean ratio",[1]; [12],198.1 (109.5‐358.4) %
same,AUC0‐∞ higher than normal hepatic function,[1]; NCI-ODWG mild,≈ 1.5 fold
same,Cmax compared to normal hepatic function,[1]; NCI-ODWG mild,similar
same,"AUC0‐∞, Test/Reference geometric mean ratio","[1]; Severe vs normal, Child-Pugh",298.1%
same,"Cmax, Test/Reference geometric mean ratio","[1]; Severe vs normal, Child-Pugh",163.8%
same,"AUC0‐∞, Test/Reference geometric mean ratio",[1]; [13],298.1 (228.4‐389.0) %
same,"Cmax, Test/Reference geometric mean ratio",[1]; [13],163.8 (86.4‐310.3) %
same,"AUC0‐∞, Test/Reference geometric mean ratio","[1]; Severe vs normal, NCI-ODWG",267.0%
same,"Cmax, Test/Reference geometric mean ratio","[1]; Severe vs normal, NCI-ODWG",155.2%
same,"AUC0‐∞, Test/Reference geometric mean ratio",[1]; [14],267.0 (195.6‐364.3) %
same,"Cmax, Test/Reference geometric mean ratio",[1]; [14],155.2 (70.7‐340.9) %
same,Tmax,"[1]; human, plasma, po, 100 mg, median tmax, across all the groups, single oral 100-mg dose, Child-Pugh",30 to 60 min
same,AUC0‐∞ increase compared to normal hepatic function,[1]; [15],~3 fold
same,Cmax increase compared to normal hepatic function,[1]; [15],≈ 2 fold
same,total AEs reported,[2]; all 36 subjects,12 AEs
same,discontinuation due to AEs,[2]; in vivo,no subjects were discontinued
same,AEs reported,[2]; mild hepatic impairment,3 AEs
same,subjects with AEs,[2]; mild hepatic impairment,2 subjects
same,AEs reported,[2]; moderate hepatic impairment,3 AEs
same,subjects with AEs,[2]; moderate hepatic impairment,3 subjects
same,AEs reported,[2]; normal hepatic function,1 AE
same,subjects with AEs,[2]; normal hepatic function,1 subject
same,AE of orthostatic hypotension assessed as severe (grade 3),[2]; one subject with moderate hepatic impairment,1 AE
same,AEs reported,[2]; severe hepatic impairment,5 AEs
same,subjects with AEs,[2]; severe hepatic impairment,3 subjects
same,overall safety and tolerability,"[2]; single oral dose of 100 mg, normal hepatic function and hepatic impairment",generally safe and well tolerated
same,median half‐life (t1/2),[3]; 400-mg dose in patients,≈ 45 hours
same,dose proportionality,"[3]; single dose, doses of 100 to 800 mg, dose escalation study",close to dose proportionality
same,parent drug eliminated in urine,[4],≈ 8%
same,total administered dose eliminated in urine,[4],≈ 19%
same,increase of ipatasertib exposures with itraconazole,[5],≈ 5 fold
same,overall mean percentage unbound in human plasma,[6],63.6%
same,maximum tolerated dose,[7],400 mg
same,substrate of P‐glycoprotein (P‐gp),P‐glycoprotein (P‐gp),substrate
same,substrate of CYP3A4,CYP3A4,sensitive substrate
O=C(c1ccc(F)c(F)c1Nc1ccc(I)cc1F)N1CC(O)([C@@H]2CCCCN2)C1 [cobimetinib],exposure in subjects with normal and mildly impaired hepatic function,[8],comparable exposure
COc1cc2ncnc(Nc3ccc(F)c(Cl)c3)c2cc1NC(=O)/C=C/CN1CCCCC1 [dacomitinib],exposure in subjects with normal and mildly impaired hepatic function,[8],comparable exposure
CCN(CC)CCNC(=O)c1c(C)[nH]c(/C=C2\C(=O)Nc3ccc(F)cc32)c1C [sunitinib],exposure in subjects with normal and mildly impaired hepatic function,[8],comparable exposure
CC1(C)CCC(CN2CCN(c3ccc(C(=O)NS(=O)(=O)c4ccc(NCC5CCOCC5)c([N+](=O)[O-])c4)c(Oc4cnc5[nH]ccc5c4)c3)CC2)=C(c2ccc(Cl)cc2)C1 [venetoclax],exposure in subjects with normal and mildly impaired hepatic function,[8],comparable exposure
